Shown is part of a subset that was picked to be rich in hits.
T cruzi HTS = inhibitors of intracellular Trypanosoma cruzi; intracellular Trypanosoma cruzi in host cells, plate reader; activity score (inhibition), % at 5.01 µM; actives 4.9% (n = 22,000); in the data active means activity score above about 55%;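 further: parasites and compound incubated about four days before reading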
INS-1E rescue = rescue of cytokine-induced death in INS-1E beta cells | INS-1E cytokine-induced death, ATP luminescence, 48 h; normalised: neutral wells 0, positive control 100 | protection from cytokine-induced ATP loss, % at 10 µM | actives 0.1% (n = 20,000) | AID 488910;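 active means mean replicate protection from cytokine-induced ATP loss at least 50% and at least 75% of replicates each reaching 50%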
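Assay system – rat INS-1E insulinoma cell line · Quantity – 8000 cells per well · Buffer or medium – RPMI without phenol red, 5% FBS · Schedule – 48 h co-treatment, 10 min post-lysis read · Technique – luminescent ATP assay (CellTiter-Glo)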
A1 apoptosis 2 = compounds inhibiting A1, read as caspase activation | MEF A1-2A-BIM cells, caspase-Glo luminescence, 3 h; percent of clofoctol response, DMSO zero | 24,000 tested, under 10 active | caspase activation, % (concentration not given with the values) | AID 2465; in the data active means caspase activation above about 5.9%
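System: mouse embryonic fibroblasts co-expressing A1 and BIM (A1-2A-BIM), primed for A1 dependence; amount: 2500 cells/well; doses: 50 nL pinned compound; schedule: cells settled overnight, compound exposure 3 h at 37 °C, 5% CO2; detection: Caspase-Glo 3/7 luminescence, 1 h at room temperature; read-out: Caspase-3/7 activation, seen as rise in luminescence signal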
Hits are given with their value; – = inactive; · = no result shown.

SMILES	T cruzi HTS	INS-1E rescue	A1 apoptosis 2
C[C@@H]1CCCCO[C@H](CN(C)CC2CCCCC2)[C@@H](C)CN([C@H](C)CO)C(=O)c2cc(NC(=O)Nc3ccc4c(c3)OCO4)ccc2O1	79	–	·
C[C@H](CO)N1C[C@H](C)[C@H](CN(C)C(=O)NC2CCCCC2)Oc2ncc(C#Cc3ccc(F)cc3)cc2C1=O	–	–	–
C[C@@H]1CN([C@@H](C)CO)C(=O)c2cc(N(C)C)ccc2O[C@@H]1CN(C)Cc1ccc(C(=O)Nc2ccccc2N)cc1	61	–	·
COc1ccc(C#Cc2ccc3c(c2)[C@]2(C(=O)N3)[C@H](c3ccc(O)cc3)N3[C@H](c4ccccc4)[C@H](c4ccccc4)OC(=O)[C@H]3[C@@H]2C(=O)N2CCN(c3ncccn3)CC2)cc1	·	·	–
C[C@@H]1CN([C@H](C)CO)C(=O)c2cc(NC(=O)Nc3ccc(C(F)(F)F)cc3)ccc2O[C@@H]1CN(C)C(=O)Nc1ccc(C(F)(F)F)cc1	–	–	·
COc1ccc(NC(=O)Nc2ccc3c(c2)C(=O)N([C@@H](C)CO)C[C@@H](C)[C@@H](CN(C)CC2CCCCC2)OCCCC[C@H](C)O3)cc1	·	·	–
COc1ccc(/C=N/NC(=O)CCCCCC(=O)Nc2ccccc2O)c(OC)c1	–	–	–
Cc1noc(C)c1S(=O)(=O)Nc1ccc2c(c1)CC(=O)N([C@@H](C)CO)C[C@H](C)[C@H](CN(C)Cc1ccc(Oc3ccccc3)cc1)O2	–	–	–
C[C@@H]1CN([C@@H](C)CO)C(=O)CCCn2nncc2CO[C@H]1CN(C)S(=O)(=O)c1ccc(-c2ccccc2)cc1	–	–	–
COc1ccc(NC(=O)Nc2cccc3c2O[C@@H](CN(C)S(=O)(=O)c2ccc(OC)cc2)[C@H](C)CN([C@H](C)CO)C3=O)cc1	–	–	–
C[C@@H]1CN([C@H](C)CO)C(=O)c2cc(NC(=O)C3CCCCC3)ccc2O[C@@H](C)CCCCO[C@@H]1CN(C)C(=O)c1ccncc1	·	·	–
C[C@H](CO)N1C[C@H](C)[C@H](CN(C)C(=O)Nc2ccc(F)cc2)Oc2ncc(C#Cc3ccc(C(F)(F)F)cc3)cc2C1=O	88	·	·
[N-]=[N+]=Nc1ccc(NC(=O)c2ccccc2)cc1	·	·	–
O=C(NO)c1cccc(C(=O)N/N=C/c2ccc([N+](=O)[O-])c(O)c2)c1	–	–	–
C[C@H](CO)N1C[C@H](C)[C@@H](CN(C)Cc2ccc(Oc3ccccc3)cc2)Oc2ccc(NC(=O)Cc3cn(C)c4ccccc34)cc2CC1=O	·	·	–
C[C@H]1CN([C@@H](C)CO)C(=O)Cc2cc(NS(=O)(=O)c3ccccc3)ccc2O[C@H]1CN(C)Cc1ccc(Oc2ccccc2)cc1	–	–	–
C[C@@H]1CCCCO[C@@H](CN(C)C(=O)Nc2ccc(C(F)(F)F)cc2)[C@@H](C)CN([C@H](C)CO)C(=O)c2cc(NC(=O)c3ccccc3)ccc2O1	59	–	–
C[C@H](CO)N1C[C@H](C)[C@@H](CN(C)Cc2ccncc2)Oc2ccc(NC(=O)Nc3ccc(C(F)(F)F)cc3)cc2CC1=O	·	·	–
O=C(N/N=C/c1ccc(O)c(O)c1)c1ccccn1	·	·	–
C[C@H](CO)N1C[C@H](C)[C@H](CN(C)Cc2ccc(C(F)(F)F)cc2)Oc2c(NC(=O)Nc3ccc4c(c3)OCO4)cccc2C1=O	–	–	·
COC(=O)CCCCCCC(=O)N/N=C/c1cc(Br)cc(Br)c1O	62.0	–	–
C[C@H]1CN([C@@H](C)CO)C(=O)Cc2cc(NC(=O)Nc3cccc4ccccc34)ccc2O[C@@H]1CN(C)Cc1ccc2c(c1)OCO2	64	–	–
C[C@H](CO)N1C[C@H](C)[C@H](CN(C)Cc2ccc(Cl)c(Cl)c2)Oc2c(NC(=O)Nc3ccc(F)cc3)cccc2C1=O	–	–	·
CC(C)(C)OC(=O)NC/C=N/NC(=O)CCCCCCC(=O)Nc1ccccc1O	–	–	–
O=C(CCCCCCC(=O)Nc1ccccc1O)N/N=C/c1ccc(O)cc1O	–	–	·
Cc1ccc(S(=O)(=O)N(C)C[C@@H]2Oc3ncc(C#Cc4ccccc4)cc3C(=O)N([C@H](C)CO)C[C@@H]2C)cc1	57.0	–	–
CC(=O)O[C@@H]1[C@H](c2ccc(=O)oc2)C2[C@H](C)C[C@H]3[C@@H](CC[C@@H]4C[C@@H](O)CC[C@@]43C)[C@]23O[C@H]13 (stereo not given in full)	·	·	–
C[C@H]1CN([C@@H](C)CO)C(=O)Cc2cc(NS(=O)(=O)c3ccc(Cl)cc3)ccc2O[C@@H]1CN(C)Cc1ccc(C(=O)Nc2ccccc2N)cc1	·	·	–
C[C@@H]1CN([C@H](C)CO)C(=O)c2cc(NC(=O)Cc3ccccc3)ccc2O[C@@H](C)CCCCO[C@H]1CN(C)C(=O)Nc1cccc2ccccc12	·	·	–

Screens from PubChem BioAssay.
